The values below come from ChEMBL document CHEMBL1147733, “Design, synthesis, and biological evaluation of phosphinopeptides against Trypanosoma cruzi targeting trypanothione biosynthesis” (J Med Chem, 2006).

pIC50: −log10 of the molar value. Some results are limits rather than exact numbers.

The subject of assay [1] is Trypanosoma cruzi. The assay is described as follows: Inhibitory activity against Trypanosoma cruzi amastigotes. The class given is functional, organism-based. As to conditions: for pIC50: Trypanosoma cruzi. The essentials:
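Gamma-irradiated L6E9 myoblasts in DMEM/20% fetal calf serum, 24 h at 37 °C, then infected with 4.17 × 10⁶ trypomastigotes/well for 2 h (7% CO2). After washing, medium with 1 µCi/mL [5,6-³H]uracil and drug in ethanol added; TCA-precipitable ³H measured at day 3. Host toxicity up to 50 µM by phase-contrast microscopy; values are means of three experiments.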

Assay [2] relates to Trypanosoma cruzi. Briefly: Inhibitory activity against Trypanosoma cruzi Y epimastigotes. Type of assay: functional, organism-based. The essentials:
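Epimastigotes in sterile screw-cap tubes, drugs in absolute ethanol at 1, 5, 15 and 25 µg/mL, each in triplicate; ethanol-only control and medium blank. Growth read as absorbance at 600 nm against medium; percent inhibition = 100 − (ΔA_drug × 100)/ΔA_control, ΔA taken between start and end of culture.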

Turning to `CCCCP(=O)(O)CNC(=O)[C@H](CC(C)C)NC(=O)CCC(N)C(=O)O` (some centres not stated), the pIC50 (commonly the IC50 on a negative log10 scale, so that one unit is a factor of ten) with Trypanosoma cruzi [1] was 5.01; in the assay on Trypanosoma cruzi [2], less than 4.30.

Consider `CCCCCP(=O)(O)CNC(=O)[C@H](CC(C)C)NC(=O)CCC(N)C(=O)O` (some centres not stated), for which the pIC50 in the assay with Trypanosoma cruzi [1] was 4.85; in the assay with Trypanosoma cruzi [2], less than 4.30.

Consider `CC(C)C[C@H](NC(=O)CCC(N)C(=O)O)C(=O)NCP(C)(=O)O` (some centres not stated), for which the pIC50 in the assay with Trypanosoma cruzi [1] and in the assay with Trypanosoma cruzi [2] was less than 4.30 in each case.

Regarding `CCCP(=O)(O)CNC(=O)[C@H](CC(C)C)NC(=O)CCC(N)C(=O)O` (some centres not stated), the pIC50 in the assay with Trypanosoma cruzi [1] and in the assay on Trypanosoma cruzi [2] was less than 4.30 each time.

Consider `CCCCCCCP(=O)(O)CNC(=O)[C@H](CC(C)C)NC(=O)CCC(N)C(=O)O` (some centres not stated), for which the Inhibition (as a rule, the change of the read-out against control, counted positive when it falls) in the assay with Trypanosoma cruzi [1] was found to be 31%. For the same compound, the pIC50 in the assay on Trypanosoma cruzi [1] and with Trypanosoma cruzi [2] was less than 4.30 each time.

Regarding `CCP(=O)(O)CNC(=O)[C@H](CC(C)C)NC(=O)CCC(N)C(=O)O` (some centres not stated), the pIC50 with Trypanosoma cruzi [1] and in the assay on Trypanosoma cruzi [2] was less than 4.30 throughout.

In the assay on Trypanosoma cruzi [1], `CCCCCCP(=O)(O)CNC(=O)[C@H](CC(C)C)NC(=O)CCC(N)C(=O)O` (some centres not stated) showed an Inhibition of 45% and a pIC50 of less than 4.30. Besides, the pIC50 with Trypanosoma cruzi [2] is less than 4.30.

In the assay with Trypanosoma cruzi [1], `N#CSCCOc1ccc(Oc2ccccc2)cc1` had a pIC50 of 5.70.
